The subject of one data set is MONOMAC6 and NB4 cells. Particulars: cited from earlier work.
The target of data set [1] is T1, FTO (Homo sapiens, UniProt Q9C0B1). The conditions noted are these: read-out: reported IC50 against FTO; cited from earlier work.
Data set [2] deals with T2, ALKBH5 (Homo sapiens, UniProt Q6P6C2). The conditions noted are these: cited from earlier work.
The nature of data set [3]: precipitation in assay buffer. The data set is classed as physicochemical. The conditions noted are these: dose response could not be determined.
The target in data set [4] is T1, FTO. The data set is described as follows: m6A7-Broccoli fluorescence enzymatic inhibition assay. The data set is classed as biochemical. The conditions noted are these: for preference for FTO over ALKBH5: FTO vs ALKBH5 IC50.
Data set [5] deals with T1, FTO. The experiment in a line: steady-state inhibition kinetics. The class given is biochemical. The conditions noted are these: vmax independent of inhibitor concentration; substrate 0-10 μM.
The subject of data set [6] is TS576 patient-derived GSC neurospheres. The data set is described as follows: neurosphere formation assay. The conditions noted are these: 2 days. The data set is classed as cell-based, human.
Data set [7] deals with GSC-23 patient-derived GSC neurospheres. The data set is described as follows: neurosphere formation assay. The class given is cell-based, human. The conditions noted are these: GSC-23, 20 μM, 2 days. The essentials:
(§1)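 Neurospheres of patient-derived glioblastoma stem cell lines, with normal human neural stem cells run alongside, were exposed to 20 μM test compound for 2 days. Wells were imaged by bright field, and neurosphere size was quantified by image analysis from more than 50 neurospheres per group. Groups were compared by Student's t test.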

Data set [8] concerns GBM-6 patient-derived GSC neurospheres. The experiment in a line: neurosphere formation assay. The class given is cell-based, human. Particulars: GBM-6, 20 μM, 2 days. The essentials:
as §1

For data set [9], the system named is healthy human neural stem cells (hNSCs) neurospheres. The experiment in a line: neurosphere formation assay. The class given is cell-based. The conditions noted are these: 20 μM. The essentials:
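Normal human neural stem cells were grown as neurospheres and treated with the test compound at 20 μM for 2 days. Neurospheres were imaged by bright field and sized by ImageJ, with more than 50 neurospheres per group. Comparisons by Student's t test.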

Data set [10] concerns m6A mRNA levels in TS576 cells. The experiment in a line: m6A dot blot assay of purified mRNA. The conditions noted are these: 30 μM, does not distinguish m6A and m6Am. The class given is cell-based, human. The essentials:
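TS576 patient-derived GSCs were treated with the test compound or DMSO, and mRNA was purified from them. m6A in the mRNA was assessed by dot blot. shControl versus shFTO knockdown in TS576 served as the reference for m6A change.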

Data set [11] relates to m6A and m6Am levels in GSCs. The data set is described as follows: quantification of m6A and m6Am by HPLC-MS/MS/MS. The class given is cell-based, human.
The target of data set [12] is T2, ALKBH5. The data set is described as follows: m6A7-Broccoli fluorescence enzymatic inhibition assay. The data set is classed as biochemical. The conditions noted are these: for selectivity between FTO and ALKBH5 (in words): comparison of IC50 toward both demethylases.
Data set [13] has as its system orthotopically transplanted GSC tumors. The conditions noted are these: cited from earlier work.

For orientation: IC50 means the concentration at which inhibition is half-maximal.

Structures are written as SMILES. Bounds are passed on as bounds.

T1 sequence (Q9C0B1 whole entry): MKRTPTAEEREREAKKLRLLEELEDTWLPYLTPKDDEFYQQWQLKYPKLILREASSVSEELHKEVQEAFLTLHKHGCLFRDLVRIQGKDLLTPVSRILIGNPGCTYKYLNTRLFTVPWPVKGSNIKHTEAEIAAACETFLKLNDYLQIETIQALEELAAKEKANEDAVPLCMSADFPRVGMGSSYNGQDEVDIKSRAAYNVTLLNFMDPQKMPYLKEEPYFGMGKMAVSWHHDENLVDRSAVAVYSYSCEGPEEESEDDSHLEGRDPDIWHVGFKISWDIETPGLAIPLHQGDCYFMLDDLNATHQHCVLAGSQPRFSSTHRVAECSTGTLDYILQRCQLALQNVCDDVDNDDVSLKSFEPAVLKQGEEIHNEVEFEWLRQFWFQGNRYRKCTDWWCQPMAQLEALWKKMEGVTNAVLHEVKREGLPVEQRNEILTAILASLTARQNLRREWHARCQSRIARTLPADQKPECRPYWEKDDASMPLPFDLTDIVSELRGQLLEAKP
T2 sequence (Q6P6C2 whole entry): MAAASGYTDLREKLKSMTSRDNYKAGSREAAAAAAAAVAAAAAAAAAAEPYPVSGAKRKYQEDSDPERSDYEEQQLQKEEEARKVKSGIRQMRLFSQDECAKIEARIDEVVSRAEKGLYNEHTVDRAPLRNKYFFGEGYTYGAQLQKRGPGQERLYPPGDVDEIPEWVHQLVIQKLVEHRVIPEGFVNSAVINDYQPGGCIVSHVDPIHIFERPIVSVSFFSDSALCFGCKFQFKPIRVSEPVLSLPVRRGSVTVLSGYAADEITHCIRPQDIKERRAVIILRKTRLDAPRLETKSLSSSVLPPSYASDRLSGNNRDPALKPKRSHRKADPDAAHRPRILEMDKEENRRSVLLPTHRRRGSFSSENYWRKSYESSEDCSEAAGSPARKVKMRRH

As for `Cc1noc(C)c1-c1cc(Cl)c(Nc2ccccc2C(=O)O)c(Cl)c1` [FB23], the cellular uptake result with MONOMAC6 and NB4 cells is listed as “poor cellular uptake”.

Consider `Cc1noc(C)c1-c1cc(Cl)c(Nc2ccccc2C(=O)NO)c(Cl)c1` [FB23–2], for which the IC50 at FTO [1] was 2600 nM. The “inhibition of FTO at 50 μM (stated as selectivity against ALKBH5)” value on ALKBH5 [2] is reported as “little to no inhibition”. In addition, the “cellular concentration relative to FB23” value with MONOMAC6 and NB4 cells (MONOMAC6 and NB4 cells) was 3−10 ×.

As to `COc1ncc(-c2cccc(OCc3ccccc3)c2)cn1` [FTO-03], the “precipitation in assay buffer” value in [3] is “significant precipitation”.

Take `COc1ncc(-c2ccc3nc(N)sc3c2)cn1` [FTO-04]: at FTO [4] (ratio of IC50 to MA (12.5 μM)), the “potency toward FTO relative to MA” value was “approximately 4 ×”. Moreover, the mechanism of inhibition result at FTO [5] is reported as “competitive mechanism of inhibition”. Besides, the size of neurospheres result in [6] (TS576, 20 μM) is “significantly decrease the size of neurospheres”; in data set [7] it was “significantly decrease the size of neurospheres”; in [8] it was “significantly decrease the size of neurospheres”; in data set [9], “no alteration in neurosphere size”. Moreover, in [6] (TS576, 30 μM), the “size of neurospheres vs vehicle control” value is on record as “significant reduction in size of the neurospheres”. In [10], the “m6A mRNA levels relative to DMSO control (dot blot)” value is listed as “increased”. For the same molecule, in [11], the “increase in m6A levels relative to DMSO control” value is given as ~ 1.4 ×. Also, the “increase in m6Am levels relative to DMSO control” value in data set [11] is ~ 3.2 ×.

With `COc1ccc2cc(-c3cncnc3)ccc2c1` [FTO-05], the “preference for FTO over ALKBH5” value at FTO [4] is not below 5 fold. At ALKBH5 [12], the IC50 is more than 40 µM and the “inhibition of ALKBH5 at the highest concentration measured” value (from here on “inhibition of ALKBH5”) was “no measurable inhibition”.

For `COc1ncc(-c2ccc(CO)c(OC)c2)cn1` [FTO-06], the “preference for FTO over ALKBH5” value at FTO [4] is not below 5 fold.

For the molecule `Cc1ccc2cc(-c3cncnc3)ccc2n1` [FTO-07], the “inhibition of ALKBH5” value against ALKBH5 [12] is listed as “no measurable inhibition”.

On to `COc1ccc2cc(-c3cnc(OC)nc3)ccc2c1` [FTO-08], for which, on ALKBH5 [12], the “selectivity between FTO and ALKBH5 (in words)” value is “equivalent inhibitors toward both demethylases”.

`Nc1ncc(-c2cccc(Nc3ccccc3)c2)cn1` [FTO-09]: the “potency toward ALKBH5 over FTO” value on ALKBH5 [12] (ALKBH5 vs FTO IC50) is on record as approximately 10 times. Further, the “selectivity between FTO and ALKBH5 (in words)” value on ALKBH5 [12] is listed as “distinct preference toward ALKBH5 over FTO”.

Consider `Nc1ncc(-c2ccc3cc(O)ccc3c2)cn1` [FTO-10], for which the “selectivity between FTO and ALKBH5 (in words)” value on ALKBH5 [12] is on record as “equivalent inhibitors toward both demethylases”.

For `COc1ncc(-c2ccc3nc(C)ccc3c2)cn1` [FTO-11], the “selectivity between FTO and ALKBH5 (in words)” value at ALKBH5 [12] was “equivalent inhibitors toward both demethylases”.

As to `COc1ccc2cc(-c3cnc(N)nc3)ccc2c1` [FTO-12], on FTO [4], the “preference for FTO over ALKBH5” value is listed as not below 5 fold. In addition, at ALKBH5 [12], the half-maximal inhibitory concentration (IC50) is more than 40 µM and the “inhibition of ALKBH5” value is reported as “no measurable inhibition”.

Turning to `Nc1ncc(-c2cccc(OCc3ccccc3)c2)cn1` [FTO-13], the “selectivity between FTO and ALKBH5 (in words)” value at ALKBH5 [12] was “distinct preference toward ALKBH5 over FTO”.

With `COCCNc1ncc(-c2ccc3cc(OC)ccc3c2)cn1` [FTO-15], the “precipitation in assay buffer” value in data set [3] is recorded as “significant precipitation”.

`COCCNc1ncc(-c2ccc(OCc3ccccc3)cc2)cn1` [FTO-18]: on ALKBH5 [12], the “inhibition of ALKBH5” value is recorded as “no measurable inhibition”.

Regarding `COCCNc1ncc(-c2ccc3nc(C)ccc3c2)cn1` [FTO-19], the “selectivity between FTO and ALKBH5 (in words)” value at ALKBH5 [12] is “equivalent inhibitors toward both demethylases”.

With `COCCNc1ncc(-c2ccc(CO)c(OC)c2)cn1` [FTO-20], the “preference for FTO over ALKBH5” value at FTO [4] is reported as not below 5 fold.

In the case of `Cc1ccc(Cl)c(Nc2ccccc2C(=O)O)c1Cl` [MA, meclofenamic acid], the “inhibition of FTO at 50 μM (stated as selectivity against ALKBH5)” value on ALKBH5 [2] is given as “little to no inhibition”. For the same molecule, in data set [13] (intracranial GSC xenograft mice), the lifespan result is listed as “prolong lifespan”. For the same molecule, the “tumor progression in vivo” value in data set [13] (orthotopically transplanted GSC tumors) was “prevented tumor progression in vivo”.
